Screening results from PubChem.
Compounds with a hit are over-represented: about 1.5% of the library has one in this group of screens.
MITF TRPM1 HTS = increases MITF-driven TRPM1 promoter luciferase signal; SK-MEL-5 TRPM1-promoter luciferase, 24 h; % of positive control, neutral wells = 0; activation, % at 12.5 µM; hit rate 0.75% among 300,000; AID 588334;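 active = mean activation of at least 80% with every replicate also reaching 80%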;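 note: 0% = neutral control wells and 100% = parthenolide positive control wells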
PGC1a acetyl inh = modulators of PGC1a acetylation. inhibition, % at 15.6 µM. U2OS PGC1a acetylation, AlphaScreen anti-acetyl-lysine; with virally co-expressed GCN5 acetyltransferase. hit rate 0.17% among 350,000;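 active = every replicate shows inhibition of at least 40%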;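 note: 0% = neutral control wells and 100% = positive control wells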
Cneo AK release = Cryptococcus neoformans lysis via adenylate kinase release; C. neoformans lysis, adenylate kinase release luminescence, 4 h; normalised: neutral wells 0, clomiphene wells 100; lysis activity, % at 15 µM; hit rate 0.2% among 360,000; AID 651654;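 active = mean lysis activity across replicates of at least 80%, whatever share of replicates individually reach that level; inactive = mean lysis activity below 80%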
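Assay system: Cryptococcus neoformans yeast cells / Dosing: single-point compound dose / Timing: 4 h at 37 °C static, read 1 h later / Measured by: luminescence of released adenylate kinase using an AK detection reagent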
Wnt bcat act = Wnt/beta-catenin pathway activation; Wnt/beta-catenin reporter cell assay, activator, plate reader; activation, % at 9.35 µM; hit rate 1.2% among 300,000; in the data active = activation above about 30%, passing the limit was not always enough;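 note: 0% = neutral control wells and 100% = positive control wells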
* hit, by the source's call; ? = inconclusive; · = no result shown.

SMILES	MITF TRPM1 HTS	PGC1a acetyl inh	Cneo AK release	Wnt bcat act
Cc1c(OCc2ccc([N+](=O)[O-])cc2)ccc2c3c(c(=O)oc12)CCC3	112*	·	-2	-1
C[C@@H]1CCCCO[C@@H](CN(C)S(=O)(=O)c2ccccc2)[C@@H](C)CN([C@H](C)CO)C(=O)c2cc(NC(=O)c3ccncc3)ccc2O1	·	8	0	·
CCn1c(=O)c(C(=O)NCc2ccc(Cl)cc2)c(O)c2ccccc21	·	3	-2	43*
CC(C)NC(=O)N(C)C[C@@H]1Oc2ccc(NC(=O)Cc3cn(C)c4ccccc34)cc2C(=O)N([C@H](C)CO)C[C@@H]1C	·	-6	49	·
Cc1ccc(C(=O)Nc2ccc(C(F)(F)F)n(C)c2=O)cc1	23	1	·	54*
O=C(NC1CCCC1)c1noc2c1CCCCC2	·	·	·	43*
O=C1/C(=C\c2ccco2)CCC/C1=C\c1ccco1	44	6	-2	·
O=C(C[C@H]1CC[C@H]2[C@@H](COC[C@@H](O)CN2S(=O)(=O)c2cccc(F)c2)O1)NC1CCC1	·	1	-5	·
O=C(NC(=S)Nc1ccc2c(c1)OCCO2)c1ccccc1	37	0	-6	·
Cc1ccc(Nc2nc(N)nc(COC(=O)C3=COCCO3)n2)cc1	95*	1	0	?
COCC(=O)Nc1ccc2c(c1)C(=O)N(C)[C@@H]1CC[C@H](CC(=O)OC)O[C@@H]1CO2	·	10	4	·
O=C(Nc1nc(-c2ccc(Cl)cc2)cs1)C1=COCCO1	99*	·	-2	-2
CCOC(=O)C1CCCCN1C(=O)c1oc2c(Cl)cc(C)cc2c1C (configuration not stated)	5	·	0	-1
Cc1ccc(C(=O)/C=C/Nc2cccc(O)c2)cc1	-3	18	4	·
CC(C)CC(=O)N/C(N)=N/c1nc2ccccc2o1	86*	1	-9	53*
O=c1oc2c(O)cccc2cc1-c1nc2ccccc2[nH]1	45	·	0	36*
Cc1ccc(-n2c(C)nn(CCOc3ccccc3)c2=O)cc1	65	9	-4	19
Nc1nc(CSC(=S)N2CCCCC2)nc(Nc2ccccc2)n1	50	·	·	?
O=C(CC1CC1)N1CC[C@H]2[C@H](CO)Nc3ccc(-c4ccc(F)cc4)cc3[C@H]21	·	-5	0	·
O=C(Nc1nccs1)c1ccc(-c2ccc(Cl)cc2)o1	109*	-8	-21	52*
Cc1ccc(/C=N/Nc2nc(C(C)(C)C)cs2)o1	85*	3	0	5
O=C(Nc1nnc(SCc2ccc(Cl)cc2)s1)C1CC(=O)N(Cc2ccccc2)C1 (configuration not stated)	4	0	1	34*
C/C=C/c1ccc2c(c1)[C@H]1[C@H](CCN1C(=O)C1CC1)[C@@H](CO)N2	·	4	·	·
Cc1ccc(N/C=C/C(=O)c2ccco2)c(O)c1	53	-8	·	56*
COc1cccc(C(=O)Nc2ccc3c(C)cc(=O)oc3c2)c1	20	5	0	33*
SMILES	MITF TRPM1 HTS	PGC1a acetyl inh	Cneo AK release	Wnt bcat act
CN(C)C(=O)c1cccc(-c2ccc(C3[C@@H]4CN(S(=O)(=O)c5cccc(Cl)c5)C[C@H]3N4)cc2)c1 (some centres not stated)	·	-11	·	·
O=C(O)c1ccc(-c2noc(-c3ccccc3Cl)n2)cc1	13	·	-4	39*
O=C(c1cc(-c2ccc(O)cc2)on1)N1CCCCCC1	84*	·	-3	40*
CCOC(=O)c1c(C)[nH]c(C(=O)COC(=O)c2cccnc2Cl)c1C	83*	-7	-1	16
C[C@@H]1CN([C@@H](C)CO)C(=O)c2cc(NS(=O)(=O)c3cn(C)cn3)ccc2O[C@@H]1CN(C)C(=O)Nc1cccc2ccccc12	·	4	90*	·
Cc1ccc(C2C(C(=O)c3cccs3)=C(O)C(=O)N2c2cccc(C)n2)cc1 (configuration not stated)	·	·	·	34*
CCOC(=O)c1ccc(NC(=O)CC2NCCNC2=O)cc1 (configuration not stated)	7	29	-1	0
CC(=O)Nc1ccc(NC(=O)/C(Cl)=C/c2ccccc2)cc1	111*	7	-7	-1
COc1ccc(CN(C)C[C@@H]2Oc3ccc(NC(=O)Nc4ccc(C(F)(F)F)cc4)cc3C(=O)N([C@H](C)CO)C[C@@H]2C)cc1	·	-9	1	·
COC(=O)c1ccc(NC(=S)Nc2ccccn2)cc1	112*	-4	8	·
Cc1ccc(/C=C/C(=O)c2ccc(O)cc2)cc1	73	-3	·	0
COc1ccc2nc(NC(=O)c3cc(C)oc3C)sc2c1	96*	-12	-5	·
CC1CC(C)CN(C(=O)CNC(=O)c2sc3ccccc3c2Cl)C1 (configuration not stated)	64	-14	1	12
Clc1ccsc1-c1ccc2ccccc2n1	51	6	-1	39*
Clc1ccc(-n2nnc(-c3cccnc3)n2)cc1Cl	71	-5	6	32*
N#C[C@H]1[C@@H](c2ccc(C#CCC3CCCC3)cc2)[C@@H](CO)N1C(=O)c1ccccn1	·	0	111*	·
O=C(C=Cc1ccccc1)Nc1ccccc1	34	-6	-4	14
Cc1ccnc(NC(=O)c2cc3cc(F)ccc3s2)c1	52	·	-4	38*
FC(F)(F)c1cnc(Oc2ccccc2-c2nnco2)c(Cl)c1	-2	·	-5	·
C[C@@H]1CN([C@@H](C)CO)C(=O)c2cccc(NC(=O)C3CC3)c2O[C@H]1CN(C)S(C)(=O)=O	·	8	0	·
COc1ccc(NC(=O)N2CCc3ccccc32)cc1	11	1	-7	·
CSCCC(NC(C)=O)C(=O)Oc1ccc2c3c(c(=O)oc2c1)CCCC3 (configuration not stated)	·	13	2	3
O=C(COc1ccc2c(c1)OCO2)Nc1ccc(Cl)cn1	84*	1	-1	18
COc1ccc(-c2coc3cc(O)cc(O)c3c2=O)cc1	97*	-15	-5	55*
C[C@H](CO)N1C[C@H](C)[C@H](CN(C)S(C)(=O)=O)Oc2c(NC(=O)C3CC3)cccc2C1=O	·	-12	-8	·
SMILES	MITF TRPM1 HTS	PGC1a acetyl inh	Cneo AK release	Wnt bcat act
COC(=O)C[C@@H]1CC[C@@H]2[C@H](COc3ccc(NC(=O)c4cscn4)cc3C(=O)N2C)O1	·	1	-3	·
CCC(=O)Nc1cccc(NC(=S)NC(=O)c2ccccc2Cl)c1	41	0	5	·
CCCC(=O)N/C(N)=N/c1nc2ccccc2o1	88*	·	·	46*
N#Cc1cn(-c2ccccc2)nc1-c1ccc2c(c1)OCCO2	123*	-2	-1	0
C[C@H]1CN([C@@H](C)CO)C(=O)c2cc(-c3ccc(F)cc3)cnc2O[C@H]1CN(C)Cc1ccc(F)cc1	·	7	·	·
CC(=O)Nc1ccc2c(c1)C(=O)N(C)[C@@H]1CC[C@@H](CC(=O)NCc3ccc(F)cc3)O[C@@H]1CO2	·	-6	-2	·
O=C(/C=C/c1ccc([N+](=O)[O-])cc1)Nc1cccnc1	8	2	-9	38*
COc1cccc(S(=O)(=O)Nc2ccc3c(c2)[C@@H]2C[C@H](CC(=O)N(C)C)O[C@@H](CO)[C@@H]2O3)c1	·	1	21	·
C[C@H](CO)N1C[C@H](C)[C@@H](CN(C)CC2CCCCC2)Oc2ccc(NS(=O)(=O)c3cn(C)cn3)cc2C1=O	·	-3	14	·
COC(=O)c1c(-c2ccc(SC)cc2)sc2ccc(OC)cc12	68	·	-4	58*
